The record followed here is ChEMBL document CHEMBL1145516, “Structure-activity relationships for interaction with multidrug resistance protein 2 (ABCC2/MRP2): the role of torsion angle for a series of biphenyl-substituted heterocycles” (Drug Metab Dispos, 2007).

Data set [1] relates to Caco-2. As to the kind of experiment: Ratio of permeability from basolateral to apical side over apical to basolateral side of human Caco-2 cell membrane at 10 uM. Format: ADME, cell-based. Particulars: caco-2, 10 µM. The gist of the method: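 Caco-2 monolayers seeded at 1x10^5 cells/cm2, grown 21-25 days, TEER >600 Ohm/cm2. Compound at 10 µM in HBSS pH 7.4 added to apical or basal donor side; 2 h at 37°C with shaking. Both sides sampled, quantified by LC/MS/MS.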

Data set [2] relates to MRP2. As to the kind of experiment: Permeability across dog MDCK cells expressing MRP2. Format: ADME, cell-based, Canis lupus familiaris. Particulars: read-out: permeability.
In data set [3] the test system is Caco-2. As to the kind of experiment: Ratio of permeability from basolateral to apical side over apical to basolateral side of human Caco-2 cell membrane at 10 uM in presence of MRP2 inhibitor MK571. Conditions: caco-2, 10 µM. For orientation: Caco-2 monolayers are a common model of the intestinal barrier.

Turning to `NC(=O)Nc1cn(-c2ccc(-c3ccc(O)cc3)c(F)c2)nc1C(N)=O`, the Ratio in data set [1] worked out at 1.35. In data set [2], the Papp is 3 ×10⁻⁶ cm/s.

Regarding `Cc1cc(O)ccc1-c1ccc(-n2cc(NC(N)=O)c(C(N)=O)n2)cc1C`, the Ratio in data set [1] is reported as 26.02; in data set [3], 2.53. In data set [2], the Papp was determined as 3 ×10⁻⁶ cm/s.
